Compound activity as filed in PubChem.
TRPC4 act: TRPC4 (mouse) channel activation. HEK293 TRPC4beta/mu-opioid, Fluo4 calcium fluorescence; hits give high values. B-score at 10 µM. 310,000 tested, 0.49% active;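 active means B-score above 5 SD of library B-scores, and initial fluorescence ratio not above library mean plus 5 SD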;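 further: positive B-score marks a calcium rise read as TRPC4 activation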
Target sequence (Q9QUQ5 whole entry, looked up): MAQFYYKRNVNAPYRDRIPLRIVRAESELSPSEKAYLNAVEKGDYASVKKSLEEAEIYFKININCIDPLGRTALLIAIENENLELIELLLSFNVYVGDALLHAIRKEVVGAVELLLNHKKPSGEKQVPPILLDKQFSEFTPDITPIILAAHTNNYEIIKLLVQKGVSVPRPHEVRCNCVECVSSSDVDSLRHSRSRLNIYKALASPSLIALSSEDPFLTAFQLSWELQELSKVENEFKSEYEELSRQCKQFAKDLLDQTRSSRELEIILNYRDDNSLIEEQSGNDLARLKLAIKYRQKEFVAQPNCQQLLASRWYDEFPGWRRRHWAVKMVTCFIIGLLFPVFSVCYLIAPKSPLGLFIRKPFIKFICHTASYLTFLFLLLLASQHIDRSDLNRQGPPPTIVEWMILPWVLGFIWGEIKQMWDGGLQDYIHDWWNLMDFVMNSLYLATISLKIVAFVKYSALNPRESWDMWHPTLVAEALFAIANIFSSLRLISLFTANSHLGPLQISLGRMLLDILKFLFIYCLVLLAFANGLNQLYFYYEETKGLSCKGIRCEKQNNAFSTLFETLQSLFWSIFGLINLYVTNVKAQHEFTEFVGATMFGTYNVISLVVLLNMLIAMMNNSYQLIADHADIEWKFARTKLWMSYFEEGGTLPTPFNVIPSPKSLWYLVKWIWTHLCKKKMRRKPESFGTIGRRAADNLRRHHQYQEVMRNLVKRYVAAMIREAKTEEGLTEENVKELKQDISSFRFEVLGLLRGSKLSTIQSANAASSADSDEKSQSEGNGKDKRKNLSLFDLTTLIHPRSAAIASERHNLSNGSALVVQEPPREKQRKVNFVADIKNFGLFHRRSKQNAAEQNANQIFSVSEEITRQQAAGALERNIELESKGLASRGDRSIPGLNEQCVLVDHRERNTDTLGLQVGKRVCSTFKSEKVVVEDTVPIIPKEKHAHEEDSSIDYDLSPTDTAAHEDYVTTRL
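Assay system – TRPC4beta and mu-opioid receptor HEK293 stable cells · Measured by – Fluo4 fluorescence, kinetic · Schedule – dye loading 45 min room temperature, 110 s kinetic read · Read-out – B-scored integrated calcium fluorescence ratio · Controls – buffer and maximal DAMGO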
TRPC4 inh: inhibitors of mouse TRPC4 channel. Q9QUQ5. HEK293 TRPC4beta/mu-opioid, DAMGO-evoked Fluo4 calcium flux; hits give low values. B-score at 10 µM. 300,000 tested, 0.39% active. AID 2247;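 active means B-score over 3 SD under the library average, no early fluorescence shift, positive overall ratio signal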
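Assay system: Stable TRPC4beta/mu-opioid receptor HEK293 cells | Reagent: DAMGO in two steps, submaximal then maximal | Compound dosing: Single concentration per test compound | Signal: Fluo4 Ca2+ flux fluorescence | Evaluation: Per-well B score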
TRPC4 potent: allosteric potentiators of mouse TRPC4 channel. Q9QUQ5. HEK293 TRPC4beta/mu-opioid, DAMGO EC20, Fluo-4 Ca2+ flux; hits give high values. B-score at 10 µM. 310,000 tested, 0.42% active. AID 2227;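 active means B-score of calcium response area above 5 SD of library B-scores, with initial fluorescence ratio within 5 SD of library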;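 further: B-score of integrated fluorescence ratio over time as area under calcium response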
TRPC6 inhibitor: inhibitors of mouse TRPC6 channel; HEK293-TRPC6, membrane potential dye, ACh-evoked depolarization; hits give low values; AID 2553; 310,000 tested, 1.1% active; Q61143; B-score at 10 µM;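 active means B-score under library mean minus 3 SD, initial fluorescence not abnormally high, positive integrated signal ratio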;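 further: B-score derived from integrated fluorescence ratio over the kinetic read; more negative B-score means stronger inhibition of depolarization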
TRPC6 activator: activators of mouse TRPC6 channel; B-score at 10 µM; 310,000 tested, 0.13% active; AID 2550; Q61143; HEK293-TRPC6 membrane potential dye fluorescence; hits give high values;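 active means B-score of the integrated fluorescence ratio above library mean plus 3 SD, and starting fluorescence ratio within library mean plus 5 SD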;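 further: higher score means more depolarization so channel activation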
TRPC4 spec 2: mouse TRPC4 off-target activity of TRPC6 inhibitors, second screen | shares compounds with TRPC6 inhibitor | HEK293 TRPC4/MOR, membrane potential dye fluorescence; channel activated by saturating DAMGO dose | inhibition, % at 10 µM | 920 tested, 42% active | AID 2776;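 active means compounds whose fluorescence signal differed from control wells by over 3 SD, either direction, in both duplicate plates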
TRPC4 spec: selectivity of TRPC6 inhibitors: effect on mouse TRPC4; AID 2777; HEK293 TRPC4/mu-opioid, membrane potential fluorescence; activity change, negative = inhibition, % at 10 µM; shares compounds with TRPC6 inhibitor; 920 tested, 61% active;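 active means rise or fall in signal beyond 3 SD of buffer-only wells in both replicate plates, either sign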;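 further: integrated kinetic ratio of fluorescence range over baseline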
HEK293 MPD ctr 2-1: second check of TRPC6 inhibitor effects in parental HEK293 cells; shares compounds with TRPC6 inhibitor; AID 2779; 920 tested, 31% active; signal change vs control, % at 10 µM; parental HEK293 membrane potential dye fluorescence; maximal acetylcholine challenge after compound addition;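 active means membrane potential signal moving either way by over 3 SD of the maximum-effect control, in both duplicate plates, meaning non-specific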
HEK293 MPD ctr-1: checks TRPC6 inhibitor effects in parental HEK293 cells | membrane potential signal change, % at 10 µM | parental HEK293 membrane potential dye fluorescence | 920 tested, 60% active | AID 2780 | shares compounds with TRPC6 inhibitor;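 active means membrane potential signal shifting up or down by more than 3 SD of buffer-only wells, on both duplicate plates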
HEK293 MPD ctr-2: checks TRPC6 modulator effects in parental HEK293 cells | shares compounds with TRPC6 inhibitor | membrane potential dye fluorescence | membrane potential signal change, % at 10 µM | 2,400 tested, 51% active | AID 488924;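 active means membrane potential signal moves up or down beyond 5 SD from buffer-only wells, on both duplicate plates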
HEK293 MPD ctr 2-2: second counter-screen for TRPC6 modulators: effect in parental HEK293 cells; shares compounds with TRPC6 inhibitor; membrane potential dye fluorescence; after compound, maximal acetylcholine stimulation; inhibition, % at 10 µM; 2,400 tested, 14% active;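 active means membrane potential signal drops by more than 5 SD from the mean control signal, in both duplicate plates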;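 further: plate controls were acetylcholine ECmax control wells for no effect and buffer only wells for full effect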
TRPC4/MOR mod: tests whether TRPC6 modulators also affect mouse TRPC4 | HEK293 TRPC4/mu-opioid, membrane potential fluorescence | AID 488927 | percent change from control (negative = decrease, positive = increase), % at 10 µM | 2,400 tested, 69% active | shares compounds with TRPC6 inhibitor;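 active means membrane potential signal moved up or down beyond 5 SD of buffer control wells, in both duplicate plates, actives on both sides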;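 further: plate controls were assay buffer wells for no effect and DAMGO maximal-effect wells for full effect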
TRPC4/MOR inh 2: mouse TRPC4 off-target activity of TRPC6 modulators, second screen | shares compounds with TRPC6 inhibitor | HEK293 TRPC4/mu-opioid, membrane potential dye fluorescence; stimulated with maximal-effect DAMGO | inhibition, % at 10 µM | 2,400 tested, 55% active;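 active means drop in membrane potential signal beyond 5 SD of the control wells in both duplicate plates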;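 further: TRPC4 counter screen for TRPC6 hits run under conditions tuned for TRPC6 not TRPC4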
TRPC6 inh conf: confirmation of mouse TRPC6 inhibitors; HEK293-TRPC6, membrane potential dye, ACh-evoked depolarization; 3,300 tested, 43% active; inhibition, % at 10 µM; shares compounds with TRPC6 inhibitor;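 active means fluorescence ratio falls more than 5 SD below the full-stimulation control mean, in both duplicate runs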;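 further: integrated fluorescence ratio of peak minus minimum over baseline after agonist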
TRPC6 act conf: confirmation of mouse TRPC6 activators; shares compounds with TRPC6 inhibitor; HEK293-TRPC6 membrane potential dye fluorescence, FDSS; activation, % at 10 µM; 2,800 tested, 11% active; AID 488961;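 active means ratio signal rise beyond 5 SD above unstimulated control wells' mean, seen in both duplicate runs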;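 further: plate controls were buffer EC0 wells for no effect and acetylcholine ECmax response for full effect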
Starred values were filed as active, the others as inactive. The list is not random: actives were taken first. Their share in the collection is about 2.3%.

How did COc1ccccc1C(CNc1ncnc2sc(C)c(C)c12)N(C)C (stereo not given) do in these assays?
TRPC4 act: inactive; TRPC4 inh: inactive; TRPC4 potent: inactive; TRPC6 inhibitor: inactive; TRPC6 activator: inactive

How did Cc1ccc2cc(C=C(C#N)C#N)c(N3CCCCC3)nc2c1 do in these assays?
TRPC4 act: inactive; TRPC4 inh: inactive; TRPC4 potent: inactive; TRPC6 inhibitor: -7.1*; TRPC6 activator: inactive; TRPC4 spec 2: inactive; TRPC4 spec: inactive; HEK293 MPD ctr 2-1: inactive; HEK293 MPD ctr-1: inactive; TRPC6 inh conf: inactive; TRPC6 act conf: inactive

How did CC1=NN(c2ccccc2)C(=O)/C1=C/C=C/c1ccc(N(C)C)cc1 do in these assays?
TRPC4 act: inactive; TRPC4 inh: inactive; TRPC4 potent: inactive; TRPC6 inhibitor: -12*; TRPC6 activator: inactive; TRPC4 spec 2: 74%*; TRPC4 spec: -14%*; HEK293 MPD ctr 2-1: inactive; HEK293 MPD ctr-1: -140%*; TRPC6 inh conf: 81%*; TRPC6 act conf: inactive

What do the screens show for `C=CCn1c(=N)c(C#N)cc2c(=O)n3ccccc3nc21`?
TRPC4 act: inactive; TRPC4 inh: inactive; TRPC4 potent: inactive; TRPC6 inhibitor: -8.7*; TRPC6 activator: inactive; HEK293 MPD ctr-2: -278%*; HEK293 MPD ctr 2-2: inactive; TRPC4/MOR mod: -44%*; TRPC4/MOR inh 2: 38%*; TRPC6 inh conf: inactive; TRPC6 act conf: inactive

How did COc1cccc(CNC(=O)CCC2CCCN(c3cc(C)nc(N4CCCC4)n3)C2)c1 (stereo not given) do in these assays?
TRPC4 act: inactive; TRPC4 inh: inactive; TRPC4 potent: inactive; TRPC6 inhibitor: -6.1*; TRPC6 activator: inactive; HEK293 MPD ctr-2: inactive; HEK293 MPD ctr 2-2: inactive; TRPC4/MOR mod: -9.0%*; TRPC4/MOR inh 2: 43%*; TRPC6 inh conf: 48%*; TRPC6 act conf: inactive

Results for CCCCCCCCCCOC(=O)C[N+](C)(C)C/C=C(/C)Cl ?
TRPC4 act: inactive; TRPC4 inh: inactive; TRPC4 potent: inactive; TRPC6 inhibitor: -5.3*; TRPC6 activator: inactive; HEK293 MPD ctr-2: 134%*; HEK293 MPD ctr 2-2: inactive; TRPC4/MOR mod: 30%*; TRPC4/MOR inh 2: 42%*; TRPC6 inh conf: 64%*

What do the screens show for `O=C(O)c1ccc(N2CCc3ccccc32)c([N+](=O)[O-])c1`?
TRPC4 act: inactive; TRPC4 inh: inactive; TRPC4 potent: inactive; TRPC6 inhibitor: inactive; TRPC6 activator: inactive

Results for O=C(Nc1ccccc1C(=O)Nc1nnc(C(F)(F)F)s1)c1ccccc1Cl ?
TRPC4 act: inactive; TRPC4 inh: inactive; TRPC4 potent: inactive; TRPC6 inhibitor: -6.5*; TRPC6 activator: inactive; HEK293 MPD ctr-2: 121%*; HEK293 MPD ctr 2-2: inactive; TRPC4/MOR mod: 26%*; TRPC4/MOR inh 2: 54%*; TRPC6 inh conf: 55%*

What do the screens show for `Cc1cc(=O)oc2cc(NC(=O)c3cc([N+](=O)[O-])ccc3N3CCOCC3)ccc12`?
TRPC4 act: inactive; TRPC4 inh: inactive; TRPC4 potent: inactive; TRPC6 inhibitor: inactive; TRPC6 activator: inactive

How did O=C(CN1CCCCC1)N1c2ccccc2CCc2ccccc21 do in these assays?
TRPC4 act: inactive; TRPC4 inh: inactive; TRPC4 potent: inactive; TRPC6 inhibitor: -6.5*; TRPC6 activator: inactive; HEK293 MPD ctr-2: 100%*; HEK293 MPD ctr 2-2: inactive; TRPC4/MOR mod: 17%*; TRPC4/MOR inh 2: inactive; TRPC6 inh conf: inactive

How did Cc1ccc2c(c1)CC(C)N2S(=O)(=O)c1nnc(NC(=O)CC(C)C)s1 (stereo not given) do in these assays?
TRPC4 act: inactive; TRPC4 inh: inactive; TRPC4 potent: inactive; TRPC6 inhibitor: inactive; TRPC6 activator: inactive

How did CCN(CC)CCCNc1oc(-c2ccc(OC)c(OC)c2)nc1C#N do in these assays?
TRPC4 act: inactive; TRPC4 inh: inactive; TRPC4 potent: inactive; TRPC6 inhibitor: -6.4*; TRPC6 activator: inactive; HEK293 MPD ctr-2: inactive; HEK293 MPD ctr 2-2: inactive; TRPC4/MOR mod: inactive; TRPC4/MOR inh 2: inactive; TRPC6 inh conf: 46%*; TRPC6 act conf: inactive

What do the screens show for `Cc1ccc(OCC(=O)OCC(=O)c2cccc([N+](=O)[O-])c2)cc1C`?
TRPC4 act: inactive; TRPC4 inh: inactive; TRPC4 potent: inactive; TRPC6 inhibitor: inactive; TRPC6 activator: inactive

How did COc1ccccc1OCCN(C#N)c1nc(N(C)C)nc(N(C)C)n1 do in these assays?
TRPC4 act: inactive; TRPC4 inh: inactive; TRPC4 potent: inactive; TRPC6 inhibitor: inactive; TRPC6 activator: inactive

What do the screens show for `COc1ccccc1N1CCN(Cc2ccc(O)c3ncccc23)CC1`?
TRPC4 act: inactive; TRPC4 inh: inactive; TRPC4 potent: inactive; TRPC6 inhibitor: -7.6*; TRPC6 activator: inactive; TRPC4 spec 2: inactive; TRPC4 spec: inactive; HEK293 MPD ctr 2-1: inactive; HEK293 MPD ctr-1: inactive; TRPC6 inh conf: inactive; TRPC6 act conf: inactive
